The target of series [1] is T1, 1-deoxy-D-xylulose 5-phosphate reductoisomerase (Escherichia coli K-12) (UniProt P45568).
T1 sequence (whole entry): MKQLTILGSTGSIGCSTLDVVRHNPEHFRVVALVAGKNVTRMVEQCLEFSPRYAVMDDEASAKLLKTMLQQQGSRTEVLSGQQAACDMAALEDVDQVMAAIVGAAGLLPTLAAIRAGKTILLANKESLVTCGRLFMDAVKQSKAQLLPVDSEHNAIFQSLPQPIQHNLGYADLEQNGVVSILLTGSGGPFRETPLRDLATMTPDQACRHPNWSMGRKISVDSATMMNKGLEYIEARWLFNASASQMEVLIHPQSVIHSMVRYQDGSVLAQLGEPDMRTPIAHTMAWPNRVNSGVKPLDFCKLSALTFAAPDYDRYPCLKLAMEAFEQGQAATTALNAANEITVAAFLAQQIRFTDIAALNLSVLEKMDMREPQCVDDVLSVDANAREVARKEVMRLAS
As to the kind of experiment: Inhibition of His-tagged Escherichia coli DXR at 20 uM pre-incubated for 2 mins before reaction initiation in presence of 160 uM NADPH in absence of 0.01% Triton X100. The procedure, abridged: (§1)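 His-tagged E. coli DXR at 37 °C in 50 mM Tris/HCl pH 7.5 with 3 mM MgCl2 and 2 mM DTT. Enzyme preincubated 2 min with inhibitor and 480 µM DXP, then started with NADPH (160 µM final). Run with or without 0.01% Triton X100. Final DMSO 0.4% (v/v). IC50 taken from % residual activity vs log[inhibitor]; otherwise % inhibition at 20 µM.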

Series [2] concerns the target T2, Malate dehydrogenase (Thermus thermophilus) (UniProt P10584).
T2 sequence (whole entry): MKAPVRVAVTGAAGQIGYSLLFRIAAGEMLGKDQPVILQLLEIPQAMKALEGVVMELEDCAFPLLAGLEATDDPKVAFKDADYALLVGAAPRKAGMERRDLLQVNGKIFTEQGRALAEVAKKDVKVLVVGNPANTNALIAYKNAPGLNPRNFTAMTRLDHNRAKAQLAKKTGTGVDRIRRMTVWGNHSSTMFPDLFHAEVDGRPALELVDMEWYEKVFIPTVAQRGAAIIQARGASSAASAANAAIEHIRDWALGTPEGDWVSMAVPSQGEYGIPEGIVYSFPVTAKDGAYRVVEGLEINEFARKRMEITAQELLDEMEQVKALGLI
As to the kind of experiment: Inhibition of Thermus flavus MDH at 50 uM pre-incubated for 4 mins before reaction initiation in presence of OAA and NAPH in absence of 0.01% Triton X100 by UV-Vis spectrophotometry. Put shortly: (§2)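 MDH in 50 mM Tris/HCl pH 7.5 at 37 °C. Preincubated 4 min with inhibitor, with or without 0.01% (w/v) Triton X100. Reaction started by successive addition of oxaloacetate (250 µM final) and NADH (160 µM final). Initial rates followed as A340 decrease. At least duplicate; 0.4% DMSO final.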

Series [3] concerns the target T1, 1-deoxy-D-xylulose 5-phosphate reductoisomerase (Escherichia coli K-12). As to the kind of experiment: Inhibition of His-tagged Escherichia coli DXR at 20 uM pre-incubated for 2 mins before reaction initiation in presence of 160 uM NADPH in presence of 0.01% Triton X100. Put shortly:
as §1

For series [4] the target is unchanged. As to the kind of experiment: Inhibition of His-tagged Escherichia coli DXR at 6 uM pre-incubated for 2 mins before reaction initiation in absence of 160 uM NADPH. Put shortly: (§3)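 H-DXR in 50 mM Tris/HCl pH 7.5, 3 mM MgCl2, 2 mM DTT, 37 °C. Enzyme preincubated 2 min with inhibitor at 6 µM, with or without NADPH (160 µM). Reaction started by DXP (480 µM final) to measure residual activity.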

For series [5], the target named is T3, 1-deoxy-D-xylulose 5-phosphate reductoisomerase (Escherichia coli K-12, UniProt P45568).
T3 sequence (P45568 whole entry): T1 sequence (whole entry)
As to the kind of experiment: Inhibition of His-tagged Escherichia coli DXR pre-incubated for 2 mins before reaction initiation in presence of 160 uM NADPH in absence of 0.01% Triton X100.

In series [6] the target is T1, 1-deoxy-D-xylulose 5-phosphate reductoisomerase (Escherichia coli K-12). The settings on record: 10 uM.
For series [7], the target named is T2, Malate dehydrogenase (Thermus thermophilus). As to the kind of experiment: Inhibition of Thermus flavus MDH at 50 uM pre-incubated for 4 mins before reaction initiation in presence of OAA and NAPH in presence of 0.01% Triton X100 by UV-Vis spectrophotometry. Put shortly: as §2
In series [8] the target is T1, 1-deoxy-D-xylulose 5-phosphate reductoisomerase (Escherichia coli K-12). As to the kind of experiment: Inhibition of His-tagged Escherichia coli DXR at 6 uM pre-incubated for 2 mins before reaction initiation in presence of 160 uM NADPH. The procedure, abridged: as §3
Series [9] has the same target. As to the kind of experiment: Inhibition of His-tagged Escherichia coli DXR at 10 uM pre-incubated for 2 mins before reaction initiation in presence of 160 uM NADPH.
Series [10] deals with T4, Malate dehydrogenase (Thermus thermophilus, UniProt P10584).
T4 sequence (P10584 whole entry): T2 sequence (whole entry)
As to the kind of experiment: Inhibition of Thermus flavus MDH pre-incubated for 4 mins before reaction initiation in presence of OAA and NAPH in absence of 0.01% Triton X100 by UV-Vis spectrophotometry. Put shortly: as §2

Series [11] concerns Escherichia coli. As to the kind of experiment: Antimicrobial activity against Escherichia coli XL1 Blue at 400 nmol/4 uL by paper disc diffusion method. The format is functional. The procedure, abridged:
(§4)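 Paper disc diffusion on E. coli XL1 Blue. Discs impregnated with compound dissolved in DMSO (4 µL): 400 nmol in the initial screen, then 200 to 800 nmol. Read-out is the diameter of the growth inhibition zone (mm).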
Background: Agar diffusion results depend on both activity and mobility in agar.

For series [12], the target named is T1, 1-deoxy-D-xylulose 5-phosphate reductoisomerase (Escherichia coli K-12). The following applies: 1 to 8 uM.
The test system of series [13] is Escherichia coli. As to the kind of experiment: Antimicrobial activity against Escherichia coli XL1 Blue at 800 nmol/4 uL by paper disc diffusion method. The format is functional. Put shortly:
as §4

In series [14] the target is T3, 1-deoxy-D-xylulose 5-phosphate reductoisomerase. As to the kind of experiment: Inhibition of His-tagged Escherichia coli DXR pre-incubated for 2 mins before reaction initiation in presence of 160 uM NADPH in presence of 0.01% Triton X100. The procedure, abridged: as §1
Series [15] can be described thus: Lipophilicity, log P of the compound. The series is classed as physicochemical. The settings on record: octanol/water.
Series [16] addresses T4, Malate dehydrogenase. As to the kind of experiment: Inhibition of Thermus flavus MDH pre-incubated for 4 mins before reaction initiation in presence of OAA and NAPH in presence of 0.01% Triton X100 by UV-Vis spectrophotometry. Put shortly:
as §2

Series [17] concerns the target T3, 1-deoxy-D-xylulose 5-phosphate reductoisomerase.
Series [18] has as its target T2, Malate dehydrogenase (Thermus thermophilus). As to the kind of experiment: Inhibition of Thermus flavus MDH at 10 uM pre-incubated for 4 mins before reaction initiation in presence of OAA and NAPH in presence of 0.01% Triton X100 by UV-Vis spectrophotometry. Put shortly:
as §2

SMILES strings stand for the structures. The source made the active and inactive calls. The rule behind the calls is not given here. Bounds are passed on as bounds.

Take `O=C(O)CN1C(=O)/C(=C/c2ccccc2)SC1=S`: the inhibition in series [1] and in series [2] was under 5% in each case.

On to `Cc1ccc(Oc2ccc(NC(=O)CN3C(=O)/C(=C/c4ccc(O)c(O)c4)SC3=S)cc2)cc1`, for which the inhibition in series [3] is 10%; in series [4], 38%; in [6], under 5%; in series [7], under 5%; in series [8] it was 30%; in [9] it was 53%. Moreover, the IC50 is 4.1 µM in series [5] and 0.4 µM in series [10].

`O=C(CN1C(=O)/C(=C/c2ccc(O)c(O)c2)SC1=S)NO`: the results for the inhibition in [4], in series [7] and in [8] were 70%, 53% and 29%, respectively. For the same molecule, the half-inhibitory concentration (IC50) turned out to be 3.8 µM in [5], 6.1 µM in [14] and 3.4 µM in series [10]. Also, the “inhibition zone (IZ)” value was determined as 14 mm in [11] and 20 mm in series [13]. The inhibition entry in series [12] was “Active”. In addition, the logP in series [15] is 1.8.

With `O=C(O)CN1C(=O)/C(=C/c2ccc(O)c(O)c2)SC1=S`, the 50% inhibitory concentration (IC50) was 15 µM in series [16], 3.1 µM in series [5], 4.4 µM in series [14] and 4.7 µM in series [10]. The results for the inhibition in series [4] and in [8] were 61% and 41%, respectively. This molecule gave an alphaKi in series [12] of 3 µM. Also, the Ki in [17] amounted to 7.7 µM. In series [15], the logP is 1.

In the case of `O=C(CN1C(=O)/C(=C/c2cccc(O)c2O)SC1=S)Nc1ccc(Oc2ccc(Cl)cc2)cc1`, the inhibition in series [18] was under 5%; in series [3] it was under 5%; in [4] it was 63%; in [8], 43%. The half-maximal inhibitory concentration (IC50) was determined as 3.3 µM in series [5] and 0.7 µM in series [10].

`Cc1ccc(Oc2ccc(NC(=O)CN3C(=O)/C(=C/c4cccc(O)c4O)SC3=S)cc2)cc1`: the inhibition in series [18] was under 5%; in [3], under 5%; in series [4], 60%; in series [8] it was 38%. Further, the results for the 50% inhibitory concentration (IC50) in series [5] and in series [10] were 3.6 µM and 1 µM, respectively.

As for `O=C(CN1C(=O)/C(=C/c2ccc(O)cc2O)SC1=S)Nc1ccc(Oc2ccc(Cl)cc2)cc1`, in series [18], the inhibition is under 5%. For the same molecule, the results for the IC50 in series [5] and in series [10] were 58 µM and 1.3 µM, respectively.

Regarding `O=C(CN1C(=O)/C(=C/c2ccc(O)c(O)c2)SC1=S)Nc1ccc(Oc2ccc(Cl)cc2)cc1`, the inhibition was under 5% in [3], 64% in series [4], under 5% in [7] and 41% in [8]. For the same molecule, the IC50 in [5] is 3.2 µM; in series [10], 0.5 µM.

Usually inhibition stands for the change of the read-out against control, counted positive when it falls. In general, IC50 refers to the concentration that inhibits the measured activity by half. Broadly, the logP is a log measure of how a compound divides between an organic and an aqueous phase. A high value points to a more lipophilic compound. A word on the Ki: it is a measure of affinity in units of concentration, obtained from inhibition or displacement.

The values are drawn from ChEMBL document CHEMBL3352327, “Catechol-rhodanine derivatives: Specific and promiscuous inhibitors of Escherichia coli deoxyxylulose phosphate reductoisomerase (DXR)” (Bioorg Med Chem, 2014).
